From ChEMBL document CHEMBL4052705, “Synthesis and biological evaluation of 2-methyl-1H-benzimidazole-5-carbohydrazides derivatives as modifiers of redox homeostasis of Trypanosoma cruzi” (Bioorg Med Chem Lett, 2017) come the findings set out here.

Active and inactive are the calls of the source. The calls are words filed in the database; no cut-off is given here. Where only a bound is given, the exact number is not on record here.

For data set [1], the system named is Trypanosoma cruzi. The data set is described as follows: Antitrypanosomal activity against Trypanosoma cruzi Queretaro epimastigotes assessed as reduction in parasite viability incubated for 24 hrs by Neubauer hematocytometery. In kind it is functional. In outline: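 T. cruzi Queretaro-strain epimastigotes were exposed to the compounds and parasite growth was measured. IC50 was taken as the concentration that inhibits parasite growth by 50%.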

Data set [2] is described as follows: Cytotoxicity against mouse J774 cells incubated for 24 hrs by resazurin dye based fluorescence assay. The format is cell-based. The essentials: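 J774 mouse macrophage cell line was exposed to the compounds, and cytotoxicity was read as resazurin reduction using a previously described method with modifications. The read-out gave CC50.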
(In general: Resazurin is reduced to fluorescent resorufin, in cell work by metabolically active cells.)

Data set [3] can be described thus: Selectivity index, ratio of CC50 for cytotoxicity against mouse J774 cells to IC50 for antitrypanosomal activity against Trypanosoma cruzi Queretaro epimastigotes. In kind it is toxicity, cell-based. As to conditions: read-out: Ratio CC50/IC50. The essentials:
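Selectivity index was calculated as CC50 in J774 mouse macrophages (resazurin reduction) divided by IC50 for growth inhibition of Queretaro-strain epimastigotes.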

Data set [4] concerns Trypanosoma cruzi. As to the kind of experiment: Induction of changes in cellular redox balance in Trypanosoma cruzi Queretaro epimastigotes assessed as increase in cysteine level incubated for 24 hrs by HPLC and UV-Vis spectrophotometry. The format is functional.
Data set [5] has as its system Trypanosoma cruzi. The data set is described as follows: Induction of changes in cellular redox balance in Trypanosoma cruzi Queretaro epimastigotes assessed as increase in T(SH)2 level at 5 to 20 uM incubated for 24 hrs by HPLC and UV-Vis spectrophotometry. In kind it is functional.
The subject of data set [6] is Trypanosoma cruzi. The data set is described as follows: Induction of changes in cellular redox balance in Trypanosoma cruzi Queretaro epimastigotes assessed as increase in GSH level incubated for 24 hrs by HPLC and UV-Vis spectrophotometry. In kind it is functional.

For `Cc1nc2cc(C(=O)N/N=C/c3ccc([N+](=O)[O-])o3)ccc2[nH]1`, in the data set on Trypanosoma cruzi [1], the 50% inhibitory concentration (IC50) – broadly, the concentration at which inhibition is half-maximal – is 434 µM.
Same read-out and setting: to `COc1cc(/C=N/NC(=O)c2ccc3[nH]c(C)nc3c2)cc(OC)c1OC` belongs more than 500 µM.
With `Cc1nc2cc(C(=O)O)ccc2[nH]1`, the concentration for half-maximal inhibition (IC50) in the data set on Trypanosoma cruzi [1] was found to be 226 µM. Further, in data set [2], the CC50 (commonly the concentration giving 50% cytotoxicity) at 24 h amounted to 264 µM. Moreover, the selectivity ratio in data set [3] was determined as 1.2.
For `CC1CS(=O)(=O)CCN1/N=C/c1ccc([N+](=O)[O-])o1` (stereo not given) [NIFURTIMOX], the selectivity ratio in data set [3] is 36.5.
Take `Cc1nc2cc(C(=O)N/N=C/c3cc(O)ccc3O)ccc2[nH]1`: the IC50 in the data set on Trypanosoma cruzi [1] was more than 500 µM.
On the same count and under the same terms, to `Cc1nc2cc(C(=O)N/N=C/c3ccc4c(c3)OCCO4)ccc2[nH]1` belongs more than 500 µM.
Turning to `COc1ccc(/C=N/NC(=O)c2ccc3[nH]c(C)nc3c2)cc1`, the half-maximal inhibitory concentration (IC50) in the data set with Trypanosoma cruzi [1] worked out at 320 µM.
For the compound `COc1ccc(/C=N/NC(=O)c2ccc3[nH]c(C)nc3c2)cc1OC`, in the data set with Trypanosoma cruzi [1], the half-inhibitory concentration (IC50) was more than 500 µM.
On to `O=C(Cn1ccnc1[N+](=O)[O-])NCc1ccccc1` [BENZNIDAZOLE], for which the IC50 with Trypanosoma cruzi [1] was determined as 7.5 µM.
With `Cc1nc2cc(C(=O)NN)ccc2[nH]1`, the IC50 with Trypanosoma cruzi [1] worked out at 393 µM. In data set [2], this compound showed a CC50 at 24 h of 233 µM. Also, the selectivity ratio in data set [3] amounted to 0.6.
With `COc1ccc(/C=N/NC(=O)c2ccc3[nH]c(C)nc3c2)c(OC)c1OC`, the IC50 with Trypanosoma cruzi [1] was more than 500 µM.
With `Cc1nc2cc(C(=O)N/N=C/c3ccccc3)ccc2[nH]1`, the half-maximal inhibitory concentration (IC50) in the data set on Trypanosoma cruzi [1] turned out to be 280 µM.
Regarding `COc1cc(/C=N/NC(=O)c2ccc3[nH]c(C)nc3c2)ccc1O`, the Activity entry with Trypanosoma cruzi [4] and in the data set with Trypanosoma cruzi [6] was “Dose-dependent effect” each time. Further, the 50% inhibitory concentration (IC50) in the data set on Trypanosoma cruzi [1] is 3 µM. The same compound registered a CC50 at 24 h in data set [2] of 161 µM. Moreover, the outcome in the data set with Trypanosoma cruzi [5] was inactive. For the same compound, the selectivity ratio in data set [3] turned out to be 53.5.
In the case of `COc1cc(/C=C/C=N/NC(=O)c2ccc3[nH]c(C)nc3c2)ccc1O`, the Activity entry in the data set with Trypanosoma cruzi [4] and in the data set on Trypanosoma cruzi [6] was “Dose-dependent effect” throughout. Also, the IC50 in the data set with Trypanosoma cruzi [1] worked out at 8 µM. In data set [2], this compound yielded a CC50 at 24 h of 161 µM. In the data set on Trypanosoma cruzi [5], the result was Active. Besides, the selectivity ratio in data set [3] stood at 20.1.
On to `Cc1nc2cc(C(=O)N/N=C/c3ccc(O)c(O)c3)ccc2[nH]1`, for which the 50% inhibitory concentration (IC50) in the data set with Trypanosoma cruzi [1] came to 380 µM.
On the same count and under the same terms, for `Cc1nc2cc(C(=O)N/N=C/c3ccc(O)cc3)ccc2[nH]1` the value was more than 500 µM.
